Dynein cargo inh: inhibitors of GR-EGFP nuclear translocation, primary screen, dynein cargo transport inhibitor project, imaging, high-content, 3617.4 mouse cells; test concentration mostly 20 µM; stimulated with dexamethasone, 1 µM; hits give low values; AID 1381, 2008; 220,000 compounds, 0.47% hits; z-score, hits read low;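 active means plate z-score of nuclear minus cytoplasmic receptor signal below a set negative limit, without overly bright fluorescence or cell loss, cut at about -3.5 in these data, passing the limit was not always enough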;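 further: z-score of nuclear minus cytoplasmic ring GR-EGFP intensity difference per well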
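Buffer or medium: Induction medium lacking tetracycline, stripped serum | Also added: Dexamethasone agonist, 1.0 µM final, for 30 min | Timing: 48 h induction, 1 h compound, 30 min dex at 37 °C | Detection: Formaldehyde fixation, Hoechst nuclear stain, 10x automated fluorescence imaging | Measure: Nuclear versus cytoplasmic GR-EGFP signal, averaged per well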
Mdm2 ligase inh: MDM2-luciferase reporter signal enhancers, primary screen, MDM2 E3 ligase inhibitor project, cell-based, luminescence, 1536-well; signal enhancement, % at 5 µM; AID 1230, 2008; E3 ubiquitin-protein ligase Mdm2 (Homo sapiens), Q00987; 210,000 compounds, 0.11% hits; cell-based MDM2 ubiquitination luciferase reporter, 2 h; 0 = plate control, 100 = twice control, blank-subtracted;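 active means signal enhancement of 30% or more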;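 further: luminescence tracks abundance of the self-degrading MDM2-luciferase fusion protein; higher signal means inhibition of MDM2 E3 ligase activity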
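Test system: mammalian cells stably expressing self-ubiquitinating, self-degrading MDM2 E3–luciferase fusion; Amount: 2000 cells in each well; Medium: DMEM; Schedule: 4 h settle plus 2 h compound, 37 °C; Technique: SteadyLite luciferase luminescence after 15 min room-temperature reagent incubation; Benchmarks: plate control and blank wells.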
Hsp70 act: Hsp70 transcriptional activators, primary screen, cell-based, HeLa, Hsp70 promoter luciferase, luminescence, 10 µM; AID 1203, 2008; activation, % at 10 µM; 200,000 compounds, 0.04% hits; HeLa Hsp70 promoter luciferase reporter; scaled: vehicle 0, proteasome-inhibitor control 100%;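 active means activation above the mean across all tested compounds plus 3 SD, cutoff set per campaign, cut at about 5.5% in these data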;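 further: 100% = MG132 at 30 µM as the positive control and 0% = DMSO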
S1P3 antagonist: S1P3 receptor antagonists, primary screen, cell-based. 170,000 compounds, 0.27% hits. CHO S1P3 NFAT-BLA reporter, FRET fluorescence, antagonist mode. AID 485, 2006. Sphingosine 1-phosphate receptor 3 (Homo sapiens), Q99500. inhibition, % at 4.98 µM;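 active means inhibition above the plate cutoff, the mean inhibition of test wells on that plate plus 3 SD, cut at about 28% in these data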;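 further: cells challenged with S1P at its EC80 of 0.8 µM; blue over green emission ratio from cleaved BLA substrate after 4 h stimulation; 0% = S1P-stimulated wells and 100% = unstimulated DMSO-only wells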
Target sequence (Q99500 whole entry, looked up): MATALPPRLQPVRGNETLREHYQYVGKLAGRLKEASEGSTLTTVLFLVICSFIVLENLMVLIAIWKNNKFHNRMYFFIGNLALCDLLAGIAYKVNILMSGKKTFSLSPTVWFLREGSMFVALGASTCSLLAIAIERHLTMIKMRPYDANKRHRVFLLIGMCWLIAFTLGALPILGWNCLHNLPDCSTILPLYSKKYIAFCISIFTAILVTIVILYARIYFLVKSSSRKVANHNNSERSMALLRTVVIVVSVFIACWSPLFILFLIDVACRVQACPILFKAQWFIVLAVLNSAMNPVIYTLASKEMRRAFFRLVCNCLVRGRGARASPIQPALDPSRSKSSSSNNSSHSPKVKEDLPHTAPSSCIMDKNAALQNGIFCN
S1P4 agonist: S1P4 receptor agonists, primary screen, cell-based; S1P4-expressing cell line, agonist reporter assay; activation, % at 4.98 µM; 220,000 compounds, 0.35% hits; AID 1509, 2009; in the data active means activation above about 11%;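 further: 0% = DMSO vehicle and 100% = reference agonist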
S1P4 antagonist: S1P4 receptor antagonists, primary screen, cell-based; Sphingosine 1-phosphate receptor 4 (Homo sapiens), O95977; S1P4-expressing cells, antagonist mode, reporter read-out; inhibition, % at 4.98 µM; 220,000 compounds, 0.26% hits; AID 1510, 2009; in the data active means inhibition above about 29%;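 further: 0% = wells stimulated with agonist and 100% = vehicle wells without agonist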
S1P4 agonist cf: S1P4 receptor agonists, retest, confirmation, cell-based, high throughput; shares compounds with S1P4 agonist; S1P4 agonist cell-based reporter assay; activation, % at 4.98 µM; 740 compounds, 7% hits; in the data active means activation above about 12%;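 further: 0% = vehicle and 100% = full reference agonist response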
S1P1 ag: S1P1 receptor agonists, human, counter-screen for S1P4 agonist project, cell-based; shares compounds with S1P4 agonist; S1P1 agonist cell-based assay, activation; activation, % at 4.98 µM; 740 compounds, 4% hits; in the data active means activation above about 21%;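 further: 0% = vehicle wells and 100% = reference agonist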
* hit, by the source's call. Shown are actives, neighbours in structure and some others; about 1.3% of the full set was active somewhere.

`CCOc1ccc(CCNC(=O)COC(=O)c2cccc(OC)c2O)cc1OCC` gave Dynein cargo inh 1.4, Mdm2 ligase inh -1, Hsp70 act 0, S1P3 antagonist 5, S1P4 agonist 13*, S1P4 antagonist -18, S1P4 agonist cf -3 and S1P1 ag -2.
Nn1cc(-c2ccccc2)nc1SCC(=O)NCCc1ccccc1 was read as Dynein cargo inh -1.2, Mdm2 ligase inh -6, Hsp70 act 0, S1P3 antagonist 0, S1P4 agonist -2 and S1P4 antagonist 22.
CC(C)(C)[C@@H]1C=C(C(=O)Nc2ccccc2)O[C@H](OCc2ccc(CO)cc2)C1 was read as Dynein cargo inh 0.1, Hsp70 act 0, S1P3 antagonist 3, S1P4 agonist -1 and S1P4 antagonist -8.
Screening COc1ccc(CCN2C(=O)CC(C(N)=O)SC2=Nc2ccc(F)cc2)cc1OC (stereo not given) returned Dynein cargo inh 0.83, Hsp70 act 0, S1P3 antagonist -6, S1P4 agonist 2 and S1P4 antagonist -6.
`O=C(/C=C/c1ccc(Br)cc1)c1ccc(NC(=O)c2ccco2)cc1` gave Dynein cargo inh -0.65, Mdm2 ligase inh -3, Hsp70 act 0, S1P3 antagonist 7, S1P4 agonist 2 and S1P4 antagonist -17.
O=C(O)[C@H](Cc1ccccc1)NC(=O)N1CCN(c2ccc(F)cc2)CC1 was read as Dynein cargo inh 0.011, Mdm2 ligase inh -10, S1P3 antagonist 5, S1P4 agonist -1 and S1P4 antagonist -1.
Screening O=C1CC2c3ccccc3C1C1C(=O)N(CCO)C(=O)C21 (stereo not given) returned Dynein cargo inh -0.55, Mdm2 ligase inh -4, Hsp70 act 0, S1P3 antagonist 6, S1P4 agonist 3 and S1P4 antagonist -6.
Screening CCCNC(=O)Cn1nc([N+](=O)[O-])c([N+](=O)[O-])c1C returned Dynein cargo inh -0.54, Mdm2 ligase inh -6, Hsp70 act 0, S1P3 antagonist 0, S1P4 agonist 14*, S1P4 antagonist -12, S1P4 agonist cf -2 and S1P1 ag 4.
For CCOC(=O)C1C(=O)N(C(=O)c2cncc(Br)c2)CC1c1ccccc1 (stereo not given) the results were Dynein cargo inh 2.3, Mdm2 ligase inh -10, Hsp70 act 0, S1P3 antagonist 4, S1P4 agonist 20*, S1P4 antagonist -8, S1P4 agonist cf -2 and S1P1 ag 3.
Screening COc1ccc(C(=O)Nc2nc(N)n(-c3ccccc3)n2)cc1 returned Dynein cargo inh -0.47, Mdm2 ligase inh -3, Hsp70 act 0, S1P3 antagonist -24, S1P4 agonist 42*, S1P4 antagonist -11, S1P4 agonist cf -3 and S1P1 ag -9.
`O=C(COC(=O)c1ccc(Br)cc1)NCc1ccccc1` gave Dynein cargo inh -0.57, Mdm2 ligase inh -7, Hsp70 act 0, S1P3 antagonist -13, S1P4 agonist 15*, S1P4 antagonist -15, S1P4 agonist cf -1 and S1P1 ag 7.
`COCCNC(=S)Nc1ccc(Cl)c(Cl)c1` gave Dynein cargo inh -0.43, Mdm2 ligase inh 0, Hsp70 act 0, S1P3 antagonist 12, S1P4 agonist -1 and S1P4 antagonist 5.
COc1ccc(/C=C/C(=O)Nc2cc(C)on2)cc1 was read as Dynein cargo inh -0.75, Mdm2 ligase inh 4, Hsp70 act 0, S1P3 antagonist 7, S1P4 agonist 2 and S1P4 antagonist -16.
For COc1cc(/C=N/N(C)C)cc(Br)c1O the results were Dynein cargo inh 0.64, Mdm2 ligase inh -7, S1P3 antagonist -11, S1P4 agonist 39*, S1P4 antagonist -3, S1P4 agonist cf -2 and S1P1 ag -6.
Screening COC(=O)c1ccc(NC(=O)CCn2c(=O)oc3ccccc32)cc1 returned Dynein cargo inh -0.8, Mdm2 ligase inh -12, Hsp70 act 0, S1P3 antagonist -15, S1P4 agonist 13*, S1P4 antagonist 2, S1P4 agonist cf 0 and S1P1 ag -3.
For O=C(Nc1nc(-c2ccccn2)cs1)C1COc2ccccc2O1 (stereo not given) the results were Dynein cargo inh 0.012, Mdm2 ligase inh -50, Hsp70 act 0, S1P3 antagonist -27, S1P4 agonist 38*, S1P4 antagonist -2, S1P4 agonist cf -1 and S1P1 ag 3.
For CCOC(=O)C/C(C)=N/NC(=O)COc1ccccc1C the results were Dynein cargo inh 2.6, Mdm2 ligase inh -20, Hsp70 act 0, S1P3 antagonist -32, S1P4 agonist 89*, S1P4 antagonist -17, S1P4 agonist cf -1 and S1P1 ag -2.
O=C(Nc1ccc(Cl)cn1)c1ccc([N+](=O)[O-])o1 was read as Dynein cargo inh -1.9, Mdm2 ligase inh 3, Hsp70 act 0, S1P3 antagonist -20, S1P4 agonist 49*, S1P4 antagonist 25, S1P4 agonist cf -4 and S1P1 ag -17.
CCCNC(=O)Cn1c(=O)/c(=C\c2ccc(-c3cccc([N+](=O)[O-])c3)o2)s/c1=C\C(=O)C(C)(C)C was read as Dynein cargo inh -2.8, Mdm2 ligase inh -10, Hsp70 act 0, S1P3 antagonist 7, S1P4 agonist 2 and S1P4 antagonist 6.
Cc1ccc(N/N=C(\C#N)C(N)=S)c(C)c1 was read as Dynein cargo inh -0.14, Mdm2 ligase inh -4, Hsp70 act 0, S1P3 antagonist 3, S1P4 agonist 20*, S1P4 antagonist -1, S1P4 agonist cf -1 and S1P1 ag -2.
Screening Nn1cc(-c2ccccc2)nc1SCC(=O)NCC(F)(F)F returned Dynein cargo inh 0.33, Mdm2 ligase inh -18, Hsp70 act 0, S1P3 antagonist -5, S1P4 agonist 14*, S1P4 antagonist -12, S1P4 agonist cf -1 and S1P1 ag -2.
For O=c1[nH]cc(N2CCCCCC2)c(=O)[nH]1 the results were Dynein cargo inh 0.012, Mdm2 ligase inh -10, S1P3 antagonist 2, S1P4 agonist 1 and S1P4 antagonist -5.
N#Cc1c(-c2ccc(Br)cc2)cc(-c2cccnc2)nc1N was read as Dynein cargo inh -0.77, Mdm2 ligase inh 2, Hsp70 act 0, S1P3 antagonist -5, S1P4 agonist 1 and S1P4 antagonist 1.

Screening results as filed in PubChem BioAssay.
